Test results as given in ChEMBL document CHEMBL4138201, “Synthesis and biological evaluation of sulfur-containing shikonin oxime derivatives as potential antineoplastic agents” (Eur J Med Chem, 2018).
Activity calls are given as the source filed them. No cut-off for these calls is given here.

Columns and labels:
HCT-15 [1] = assay: Cytotoxicity against human HCT15 cells after 48 hrs by MTT assay; format: functional, cell-based; conditions: HCT-15, 48 h
Outline: (§1)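 MTT colorimetric assay. Shikonin and 5-fluorouracil served as reference agents. IC₅₀ obtained by linear regression of each compound's concentration–response curve.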

MGC-803 = assay: Cytotoxicity against human MGC803 cells after 48 hrs by MTT assay; format: functional, cell-based; conditions: MGC-803, 48 h; outline: as §1
Bel-7402 = assay: Cytotoxicity against human Bel7402 cells after 48 hrs by MTT assay; format: functional, cell-based; conditions: Bel-7402, 48 h; outline: as §1
MCF7 = assay: Cytotoxicity against human MCF7 cells after 48 hrs by MTT assay; format: functional, cell-based; conditions: MCF7, 48 h; outline: as §1
[2] = Cytotoxicity against human HSF cells after 48 hrs by MTT assay; format: cell-based; outline: as §1
[3] = Induction of NO release in phosphate buffer at pH 7.4 at 0.1 mM measured after 1 hr in presence of N-acetylcysteine by Griess assay; format: functional
Outline: (§2)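 Percentage of NO released in vitro measured by Griess assay against a standard curve. Incubation in 0.5 mM N-acetylcysteine, read hourly from 1 to 6 h.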

[4] = Induction of NO release in phosphate buffer at pH 7.4 at 0.1 mM measured after 2 hrs in presence of N-acetylcysteine by Griess assay; format: functional; outline: as §2
[5] = Induction of NO release in phosphate buffer at pH 7.4 at 0.1 mM measured after 3 hrs in presence of N-acetylcysteine by Griess assay; format: functional; outline: as §2
[6] = Induction of NO release in phosphate buffer at pH 7.4 at 0.1 mM measured after 4 hrs in presence of N-acetylcysteine by Griess assay; format: functional; outline: as §2
[7] = Induction of NO release in phosphate buffer at pH 7.4 at 0.1 mM measured after 5 hrs in presence of N-acetylcysteine by Griess assay; format: functional; outline: as §2
[8] = Induction of NO release in phosphate buffer at pH 7.4 at 0.1 mM measured after 6 hrs in presence of N-acetylcysteine by Griess assay; format: functional; outline: as §2
HCT-15 [9] = assay: Cell cycle arrest in human HCT15 cells assessed assessed as accumulation at G1 phase at 0.5 uM after 24 hrs by propidium iodide staining-based flow cytometric method (reference value: 36.7%); format: functional
Outline: (§3)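 HCT-15 cells seeded in 6-well plates, exposed to 0, 0.5 or 1.0 µM for 24 h, then harvested and stained with propidium iodide. DNA content read by flow cytometry and G1, S and G2/M fractions calculated. Comparison with untreated control by Student's t-test.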

HCT-15 [10] = assay: Cell cycle arrest in human HCT15 cells assessed assessed as accumulation at G1 phase at 1.0 uM after 24 hrs by propidium iodide staining-based flow cytometric method (reference value: 36.7%); format: functional; outline: as §3
HCT-15 [11] = assay: Cell cycle arrest in human HCT15 cells assessed assessed as accumulation at S phase at 0.5 to 1.0 uM after 24 hrs by propidium iodide staining-based flow cytometric method; format: functional; conditions: in the assay text read “accumulation at G1 phase” for “accumulation at S phase”; outline: as §3
HCT-15 [12] = assay: Cell cycle arrest in human HCT15 cells assessed assessed as accumulation at G2/M phase at 0.5 to 1.0 uM after 24 hrs by propidium iodide staining-based flow cytometric method; format: functional; conditions: in the assay text read “accumulation at G1 phase” for “accumulation at G2/M phase”; outline: as §3
HCT-15 [13] = assay: Induction of apoptosis in human HCT15 cells assessed as nuclear fragmentation up to 1.0 uM after 24 hrs by Hoechst 33342 staining-based fluorescence microscopic method; format: functional, cell-based
Outline: (§4)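 HCT-15 cells incubated 24 h at 0, 0.5 or 1.0 µM, then stained with Hoechst 33342. Nuclei examined by fluorescence for fragmentation, chromatin condensation and staining intensity.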

HCT-15 [14] = assay: Induction of apoptosis in human HCT15 cells assessed as chromatin condensation up to 1.0 uM after 24 hrs by Hoechst 33342 staining-based fluorescence microscopic method; format: functional, cell-based; outline: as §4
HCT-15 [15] = assay: Induction of apoptosis in human HCT15 cells assessed as necrotic cells at 0.5 uM after 24 hrs by Annexin-V-FITC/propidium iodide staining based flow cytometry (reference value: 0.005%); format: functional
HCT-15 [16] = assay: Induction of apoptosis in human HCT15 cells assessed as late apoptotic cells at 0.5 uM after 24 hrs by Annexin-V-FITC/propidium iodide staining based flow cytometry (reference value: 6.59%); format: functional
HCT-15 [17] = assay: Induction of apoptosis in human HCT15 cells assessed as early apoptotic cells at 0.5 uM after 24 hrs by Annexin-V-FITC/propidium iodide staining based flow cytometry (reference value: 2.97%); format: functional
HCT-15 [18] = assay: Induction of apoptosis in human HCT15 cells assessed as viable cells at 0.5 uM after 24 hrs by Annexin-V-FITC/propidium iodide staining based flow cytometry (reference value: 90.4%); format: functional; conditions: HCT-15, 24 h, read-out: Activity
HCT-15 [19] = assay: Induction of apoptosis in human HCT15 cells assessed as necrotic cells at 1 uM after 24 hrs by Annexin-V-FITC/propidium iodide staining based flow cytometry (reference value: 0.005%); format: functional
HCT-15 [20] = assay: Induction of apoptosis in human HCT15 cells assessed as late apoptotic cells at 1 uM after 24 hrs by Annexin-V-FITC/propidium iodide staining based flow cytometry (reference value: 6.59%); format: functional
HCT-15 [21] = assay: Induction of apoptosis in human HCT15 cells assessed as early apoptotic cells at 1 uM after 24 hrs by Annexin-V-FITC/propidium iodide staining based flow cytometry (reference value: 2.97%); format: functional
HCT-15 [22] = assay: Induction of apoptosis in human HCT15 cells assessed as viable cells at 1 uM after 24 hrs by Annexin-V-FITC/propidium iodide staining based flow cytometry (reference value: 90.4%); format: functional; conditions: HCT-15, 24 h, read-out: Activity
HCT-15 [23] = assay: Induction of apoptosis in human HCT15 cells assessed as necrotic cells at 2 uM after 24 hrs by Annexin-V-FITC/propidium iodide staining based flow cytometry (reference value: 0.005%); format: functional
HCT-15 [24] = assay: Induction of apoptosis in human HCT15 cells assessed as late apoptotic cells at 2 uM after 24 hrs by Annexin-V-FITC/propidium iodide staining based flow cytometry (reference value: 6.59%); format: functional
HCT-15 [25] = assay: Induction of apoptosis in human HCT15 cells assessed as early apoptotic cells at 2 uM after 24 hrs by Annexin-V-FITC/propidium iodide staining based flow cytometry (reference value: 2.97%); format: functional
HCT-15 [26] = assay: Induction of apoptosis in human HCT15 cells assessed as viable cells at 2 uM after 24 hrs by Annexin-V-FITC/propidium iodide staining based flow cytometry (reference value: 90.4%); format: functional; conditions: HCT-15, 24 h, read-out: Activity
HCT-15 [27] = assay: Induction of apoptosis in human HCT15 cells after 24 hrs by Annexin-V-FITC/propidium iodide staining based flow cytometry; format: functional, cell-based
HCT-15 [28] = assay: Induction of apoptosis in human HCT15 cells assessed as increase in Bax protein expression up to 2 uM after 24 hrs by Western blot analysis; format: functional, cell-based
Outline: (§5)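 Protein extracted from HCT-15 cells after 24 h at 0, 0.5, 1.0 or 2.0 µM. Bcl-2, Bax and cleaved caspase-3 and -9 immunoblotted, band ratios quantified by densitometry. Student's t-test used.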

HCT-15 [29] = assay: Induction of apoptosis in human HCT15 cells assessed as downregulation of Bcl2 expression at 2 uM after 24 hrs by Western blot analysis; format: functional, cell-based; outline: as §5
HCT-15 [30] = assay: Induction of apoptosis in human HCT15 cells assessed as increase in cleaved caspase-3 levels after 24 hrs by Western blot analysis; format: functional, cell-based; outline: as §5
HCT-15 [31] = assay: Induction of apoptosis in human HCT15 cells assessed as increase in cleaved caspase-9 levels after 24 hrs by Western blot analysis; format: functional, cell-based; outline: as §5

## COc1cc(C(=O)SC(CC=C(C)C)c2cc(OC)c3c(c2OC)/C(=N/O)C=C/C3=N\O)cc(OC)c1OC (centres undefined)
HCT-15 [1]
  IC50: 270 nM
MGC-803
  IC50: 860 nM
Bel-7402
  IC50: 450 nM
MCF7
  IC50: 9.23 µM
[2]
  IC50: > 50 µM
[3]
  Activity: 0.049%
[4]
  Activity: 0.063%
[5]
  Activity: 0.076%
[6]
  Activity: 0.091%
[7]
  Activity: 0.084%
[8]
  Activity: 0.079%
HCT-15 [9]
  Activity: 44.1%
HCT-15 [10]
  Activity: 49.9%
HCT-15 [11]
  Activity: Active
HCT-15 [12]
  Activity: Active
HCT-15 [13]
  Activity: Active
HCT-15 [14]
  Activity: Active
HCT-15 [15]
  Activity: 0.018%
HCT-15 [16]
  Activity: 9.43%
HCT-15 [17]
  Activity: 4.56%
HCT-15 [18]
  viability at 0.5 µM: 86%
HCT-15 [19]
  Activity: 0.021%
HCT-15 [20]
  Activity: 23.7%
HCT-15 [21]
  Activity: 18.3%
HCT-15 [22]
  viability at 1 µM: 58%
HCT-15 [23]
  Activity: 0.088%
HCT-15 [24]
  Activity: 57.3%
HCT-15 [25]
  Activity: 20.1%
HCT-15 [26]
  viability at 2 µM: 22.4%
HCT-15 [27]
  Activity: Dose-dependent effect
HCT-15 [28]
  Activity: Active
HCT-15 [29]
  Activity: Active
HCT-15 [30]
  Activity: Dose-dependent effect
HCT-15 [31]
  Activity: Dose-dependent effect
